Experimental data published in ChEMBL document CHEMBL1772998, “Cytotoxic clerodane diterpenes from Casearia rupestris” (J Nat Prod, 2011).

Assays:
Type in all cases: functional, cell-based
HCT-8 = assay: Cytotoxicity against human HCT8 cells after 72 hrs by MTT assay; settings: HCT-8, 72 h
Procedure, shortened: (§1)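 Cells grown in RPMI 1640 with 10% FBS, 2 mM glutamine, streptomycin and penicillin at 37 C, 5% CO2. Seeded at 10^5 cells/well (adherent) or 0.3 × 10^6 cells/well (suspension). After 24 h, compounds in DMSO (0.39-25 μg/mL) added; doxorubicin (0.01-0.58 μg/mL) as positive control. After 69 h, MTT 0.5 mg/mL for 3 h. Formazan dissolved in DMSO, A595 read, IC50 by nonlinear regression.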

SF-295 = assay: Cytotoxicity against human SF295 cells after 72 hrs by MTT assay; settings: SF-295, 72 h; procedure, shortened: as §1
HL-60 = assay: Cytotoxicity against human HL60 cells after 72 hrs by MTT assay; settings: HL-60, 72 h; procedure, shortened: as §1
MDA-MB-435 = assay: Cytotoxicity against human MDA-MB-435 cells after 72 hrs by MTT assay; settings: MDA-MB-435, 72 h; procedure, shortened: as §1

Row | Structure (SMILES) | IC50 (HCT-8) [nM] | IC50 (SF-295) [nM] | IC50 (HL-60) [nM] | IC50 (MDA-MB-435) [nM]
1 | C=CC(=C)CC[C@]1(C)[C@H](C)[C@@H](OC(C)=O)[C@H](OC(=O)/C=C\C=C\CCCCC)[C@@]23C(=C[C@H](OC(C)=O)C[C@@H]12)[C@@H](OC(C)=O)O[C@@H]3OC(C)=O | > 5000 | > 5000 | 4300 | > 5000
2 | C=CC(=C)CC[C@]1(C)[C@H](C)[C@@H](OC(=O)/C=C\C=C\CCCCC)[C@H](OC(C)=O)[C@@]23C(=C[C@H](OC(C)=O)C[C@@H]12)[C@@H](OC(C)=O)O[C@@H]3OC(C)=O | > 5000 | > 5000 | > 5000 | > 5000
3 | C=CC(=C)CC[C@]1(C)[C@H](C)[C@@H](O)[C@H](OC(=O)/C=C\C=C\CCCCC)[C@@]23C(=C[C@H](O)C[C@@H]12)[C@@H](OC(C)=O)O[C@@H]3OC(C)=O (relative stereo) [CASEARUPESTRIN A] | 130 | 360 | 100 | 360
4 | C=CC(=C)CC[C@]1(C)[C@H](C)[C@@H](OC(=O)/C=C\C=C\CCCCC)[C@H](O)[C@@]23C(=C[C@H](O)C[C@@H]12)[C@@H](OC(C)=O)O[C@@H]3OC(C)=O (relative stereo) [CASEARUPESTRIN B] | 280 | 800 | 850 | 1300
5 | C=CC(=C)CC[C@]1(C)[C@H](C)[C@@H](OC(=O)/C=C\C=C\CCCCC)[C@H](O)[C@@]23C(=C[C@H](O)C[C@@H]12)[C@@H](OC)O[C@@H]3OC(C)=O (relative stereo) [CASEARUPESTRIN C] | > 5000 | > 5000 | > 5000 | > 5000
6 | C=CC(=C)CC[C@]1(C)[C@H](C)[C@@H](OC(=O)/C=C\C=C\CCCCC)[C@H](OC(C)=O)[C@@]23C(=C[C@H](O)C[C@@H]12)[C@@H](OC(C)=O)O[C@@H]3OC(C)=O (relative stereo) [CASEARUPESTRIN D] | 250 | 430 | 250 | 930
7 | COc1cccc2c1C(=O)c1c(O)c3c(c(O)c1C2=O)C[C@@](O)(C(=O)CO)C[C@@H]3O[C@H]1C[C@H](N)[C@H](O)[C@H](C)O1 [DOXORUBICIN] |  | 400 | 40 | 
